Reference: ChEMBL document CHEMBL1144439, “A novel class of in vivo active anticancer agents: achiral seco-amino- and seco-hydroxycyclopropylbenz[e]indolone (seco-CBI) analogues of the duocarmycins and CC-1065” (J Med Chem, 2005)

Columns and labels:
[1] = system: L1210; experiment: The concentration required for inhibiting the growth of the murine L1210 leukemia cells by 50%; type: functional, cell-based; conditions: Mus musculus
Outline: (§1)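 MTT growth inhibition in murine lines grown in DMEM with 10% FBS, HEPES, glutamine, pen/strep at 37 °C, 5% CO2. Seeded 80 000 cells/well, continuous drug exposure (DMSO stock diluted in DMEM) for 72 h, quadruplicate wells per concentration. MTT added for 4 h, formazan dissolved in acid 2-propanol, read at 570 nm (reference 630 nm). IC50 extrapolated from averaged absorbance curves.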

[2] = The concentration required for inhibiting the growth of the murine B16-F0 melanoma cells by 50%; type: functional; conditions: Mus musculus, B16F0; outline: as §1
[3] = system: K562; experiment: The concentration required for inhibiting the growth of the human K562 chronic myeloid leukemia cells by 50%; type: functional, cell-based
Outline: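 Drug exposure was […] in the dark, then cells were washed and plated at 10⁴ cells/well, eight wells per sample, and incubated 4 days. MTT was added for 5 h, formazan dissolved in DMSO and read at 550 nm.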

[4] = system: P815; experiment: The concentration required for inhibiting the growth of the murine P815 mastocytoma cells by 50%; type: functional, cell-based; conditions: Mus musculus
Outline: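 P815 cells grown in DMEM with 10% FBS, HEPES, glutamine and pen/strep, seeded at 80 000 cells/well. Drug in DMSO/DMEM was added to final concentrations from 1.0 × 10^-12 to 1.0 × 10^-4 M, continuous for 72 h at 37 °C, 5% CO2, in quadruplicate. MTT was added for 4 h and solubilised in acid 2-propanol, read at 570/630 nm. IC50 was extrapolated from mean absorbance curves.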

[5] = system: CAKI-1; experiment: Concentration required to kill 50% of human CAKI-1 renal cancer cells; type: functional
Outline: (§2)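 NCI 60-cell-line human tumour panel. Continuous 48 h drug exposure, then sulforhodamine B assay for cell viability. […] GI50 and TGI are generated from the same curves.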

[6] = system: HCT-15; experiment: Concentration required to kill 50% of human HCT-15 colon cancer cells; type: functional; outline: as §2
[7] = system: MDA-N; experiment: Concentration required to kill 50% of human MDA-N breast cancer cells; type: functional; outline: as §2
[8] = system: PC-3; experiment: Concentration required to kill 50% of human PC-3 prostate cancer cells; type: functional; outline: as §2
[9] = system: RXF 393; experiment: Concentration required to kill 50% of human RXF 393 renal cancer cells; type: functional; outline: as §2
[10] = system: COLO 205; experiment: Concentration required to kill 50% of human COLO 205 colon cancer cells; type: functional; outline: as §2
[11] = system: HCC 2998; experiment: Concentration required to kill 50% of human HCC2998 colon cancer cells; type: functional; outline: as §2
[12] = system: Hs-578T; experiment: Concentration required to kill 50% of human Hs 578.T breast cancer cells; type: functional; outline: as §2
[13] = system: IGROV-1; experiment: Concentration required to kill 50% of human IGROV1 ovarian cancer cells; type: functional; outline: as §2
[14] = system: DU-145; experiment: Concentration required to kill 50% of human DU-145 prostate cancer cells; type: functional; outline: as §2
[15] = system: OVCAR-3; experiment: Concentration required to kill 50% of human OVCAR-3 ovarian cancer cells; type: functional; outline: as §2
[16] = system: OVCAR-5; experiment: Concentration required to kill 50% of human OVCAR-5 ovarian cancer cells; type: functional; outline: as §2
[17] = system: OVCAR-8; experiment: Concentration required to kill 50% of human OVCAR-8 ovarian cancer cells; type: functional; outline: as §2
[18] = system: SK-OV-3; experiment: Concentration required to kill 50% of human SK-OV-3 ovarian cancer cells; type: functional; outline: as §2
[19] = system: NCI/ADR-RES; experiment: Concentration required to kill 50% of human NCI/ADR-RES breast cancer cells; type: functional; outline: as §2
[20] = system: MDA-MB-231; experiment: Concentration required to kill 50% of human MDA-MB-231/ATCC breast cancer cells; type: functional; outline: as §2
[21] = system: EKVX; experiment: Concentration required to kill 50% of human EKVX non-small cell lung cancer cells; type: functional; outline: as §2
[22] = system: HOP-62; experiment: Concentration required to kill 50% of human HOP-62 non-small cell lung cancer cells; type: functional; outline: as §2
[23] = system: HOP-92; experiment: Concentration required to kill 50% of human HOP-92 non-small cell lung cancer cells; type: functional; outline: as §2
[24] = system: NCI-H23; experiment: Concentration required to kill 50% of human NCI-H23 non-small cell lung cancer cells; type: functional; outline: as §2
[25] = system: NCI-H226; experiment: Concentration required to kill 50% of human NCI-H226 non-small cell lung cancer cells; type: functional; outline: as §2
[26] = system: NCI-H460; experiment: Concentration required to kill 50% of human NCI-H460 non-small cell lung cancer cells; type: functional; outline: as §2
[27] = system: NCI-H522; experiment: Concentration required to kill 50% of human NCI-H522 non-small cell lung cancer cells; type: functional; outline: as §2
[28] = system: A549; experiment: Concentration required to kill 50% of human A549/ATCC non-small cell lung cancer cells; type: functional; outline: as §2
[29] = system: NCI-H322M; experiment: Concentration required to kill 50% of human NCI-H322M non-small cell lung cancer cells; type: functional; outline: as §2
[30] = system: HL-60; experiment: Concentration required to kill 50% of human HL-60 leukemia cells; type: functional; outline: as §2
[31] = system: K562; experiment: Concentration required to kill 50% of human K-562 leukemia cells; type: functional; outline: as §2
[32] = system: MOLT-4; experiment: Concentration required to kill 50% of human MOLT-4 leukemia cells; type: functional; outline: as §2
[33] = Concentration required to kill 50% of human U-251 CNS cancer cells; type: functional
Outline: (§3)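 NCI 60-cell human cancer panel run at the National Cancer Institute. Cells exposed to compound for 48 h, with a sulforhodamine B read-out.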

[34] = system: UACC-62; experiment: Concentration required to kill 50% of human UACC-62 melanoma cells; type: functional; outline: as §3
[35] = system: ACHN; experiment: Concentration required to kill 50% of human ACHN renal cancer cells; type: functional; outline: as §2
[36] = system: HT-29; experiment: Concentration required to kill 50% of human HT-29 colon cancer cells; type: functional; outline: as §2
[37] = system: KM12; experiment: Concentration required to kill 50% of human KM12 colon cancer cells; type: functional; outline: as §2
[38] = system: LOX IMVI; experiment: Concentration required to kill 50% of human LOX IMVI melanoma cells; type: functional; outline: as §2
[39] = system: Malme-3M; experiment: Concentration required to kill 50% of human MALME-3M melanoma cells; type: functional; outline: as §2
[40] = system: SF-268; experiment: Concentration required to kill 50% of human SF-268 CNS cancer cells; type: functional; outline: as §2
[41] = system: SF-295; experiment: Concentration required to kill 50% of human SF-295 CNS cancer cells; type: functional; outline: as §2
[42] = system: SF-539; experiment: Concentration required to kill 50% of human SF-539 CNS cancer cells; type: functional; outline: as §2
[43] = system: SK-MEL-2; experiment: Concentration required to kill 50% of human SK-MEL-2 melanoma cells; type: functional; outline: as §2
[44] = system: SK-MEL-5; experiment: Concentration required to kill 50% of human SK-MEL-5 melanoma cells; type: functional; outline: as §2
[45] = system: SNB-19; experiment: Concentration required to kill 50% of human SNB-19 CNS cancer cells; type: functional; outline: as §2
[46] = system: 786-0; experiment: Concentration required to kill 50% of human 786-0 renal cancer cells; type: functional; outline: as §2
[47] = system: A498; experiment: Concentration required to kill 50% of human A-498 renal cancer cells; type: functional; outline: as §2
[48] = system: MCF7S; experiment: Concentration required to kill 50% of human MCF-7 breast cancer cells; type: functional; outline: as §2
[49] = Concentration required to kill 50% of human RPMI-8226 leukemia cells; type: functional; outline: as §2
[50] = system: SK-MEL-28; experiment: Concentration required to kill 50% of human SK-MEL-28 melanoma cells; type: functional; outline: as §2
[51] = system: SN12C; experiment: Concentration required to kill 50% of human SN12C renal cancer cells; type: functional; outline: as §2
[52] = system: TK-10; experiment: Concentration required to kill 50% of human TK-10 renal cancer cells; type: functional; outline: as §3
[53] = system: UO-31; experiment: Concentration required to kill 50% of human UO-31 renal cancer cells; type: functional; outline: as §3
[54] = Concentration required to kill 50% of human T-47D breast cancer cells; type: functional, Cancer cell lines; outline: as §3
[55] = system: BT-549; experiment: Concentration required to kill 50% of human BT-549 breast cancer cells; type: functional; outline: as §2
[56] = system: HCT-116; experiment: Concentration required to kill 50% of human HCT116 colon cancer cells; type: functional; outline: as §2
[57] = system: SNB-75; experiment: Concentration required to kill 50% of human SNB-75 CNS cancer cells; type: functional; outline: as §2
[58] = system: SW-620; experiment: Concentration required to kill 50% of human SW-620 colon cancer cells; type: functional; outline: as §2
[59] = system: OVCAR-4; experiment: Concentration required to kill 50% of human OVCAR-4 ovarian cancer cells; type: functional; outline: as §2

COc1cc2cc(C(=O)Nc3cc(OCc4ccccc4)c4ccccc4c3CCCl)[nH]c2c(OC)c1OC
IC50 [1]: 51000 nM
IC50 [2]: > 100000 nM

COC(=O)c1[nH]c2c(O)cc(NC(=O)c3cc4cc(OC)c(OC)c(OC)c4[nH]3)c(CCCl)c2c1C(=O)OC
IC50 [3]: 250 nM
IC50 [4]: 5400 nM
IC50 [1]: 4200 nM
IC50 [2]: 6800 nM

COc1cc2cc(C(=O)N3CC(CCl)c4c3cc(O)c3ccccc43)[nH]c2c(OC)c1OC (stereo not given)
IC50 [3]: 28 nM
IC50 [1]: 8.4 nM
IC50 [2]: 78 nM

COc1cc2cc(C(=O)Nc3cc(N)c4ccccc4c3CCOC(C)=O)[nH]c2c(OC)c1OC
IC50 [1]: 53000 nM
IC50 [2]: 54000 nM

COc1ccc2[nH]c(C(=O)Nc3cc(N)c4ccccc4c3CCCl)cc2c1
IC50 [1]: 390 nM
IC50 [2]: 260 nM

COc1cc2cc(C(=O)Nc3cc(N)c4ccccc4c3CCCl)[nH]c2c(OC)c1OC [CENTANAMYCIN]
Log 10 LC50 [5]: >-4.3
Log 10 LC50 [6]: >-4.3
Log 10 LC50 [7]: >-4.3
Log 10 LC50 [8]: -4.81
Log 10 LC50 [9]: -6.86
Log 10 LC50 [10]: -4.69
Log 10 LC50 [11]: -6.65
Log 10 LC50 [12]: >-4.3
Log 10 LC50 [13]: >-4.3
Log 10 LC50 [14]: >-4.3
Log 10 LC50 [15]: >-4.3
Log 10 LC50 [16]: -4.43
Log 10 LC50 [17]: -4.69
Log 10 LC50 [18]: >-4.3
Log 10 LC50 [19]: -4.33
Log 10 LC50 [20]: -4.58
Log 10 LC50 [21]: -4.73
Log 10 LC50 [22]: >-4.3
Log 10 LC50 [23]: -4.42
Log 10 LC50 [24]: -5.07
Log 10 LC50 [25]: >-4.3
Log 10 LC50 [26]: -4.81
Log 10 LC50 [27]: -5.53
Log 10 LC50 [28]: >-4.3
Log 10 LC50 [29]: >-4.3
Log 10 LC50 [30]: >-4.3
Log 10 LC50 [31]: >-4.3
Log 10 LC50 [32]: >-4.3
Log 10 LC50 [33]: -5.21
Log 10 LC50 [34]: -6.49
Log 10 LC50 [35]: >-4.3
Log 10 LC50 [36]: -4.41
Log 10 LC50 [37]: >-4.3
Log 10 LC50 [38]: -4.75
IC50 [3]: 45 nM
IC50 [1]: 180 nM
Log 10 LC50 [39]: >-4.3
Log 10 LC50 [40]: >-4.3
Log 10 LC50 [41]: >-4.3
Log 10 LC50 [42]: >-4.3
Log 10 LC50 [43]: -6.74
Log 10 LC50 [44]: -4.85
Log 10 LC50 [45]: >-4.3
Log 10 LC50 [46]: -4.58
Log 10 LC50 [47]: >-4.3
Log 10 LC50 [48]: -4.54
Log 10 LC50 [49]: >-4.3
Log 10 LC50 [50]: >-4.3
Log 10 LC50 [51]: -5.65
Log 10 LC50 [52]: -4.33
Log 10 LC50 [53]: >-4.3
Log 10 LC50 [54]: >-4.3
Log 10 LC50 [55]: -5.76
Log 10 LC50 [56]: -4.67
IC50 [2]: 150 nM
Log 10 LC50 [57]: -5.78
Log 10 LC50 [58]: >-4.3
Log 10 LC50 [59]: >-4.3

COc1cc2cc(C(=O)Nc3cc(O)c4ccccc4c3CCCl)[nH]c2c(OC)c1OC
IC50 [3]: 150 nM
IC50 [4]: 25 nM
IC50 [1]: 55 nM
IC50 [2]: 27 nM
